# According to ChEMBL document CHEMBL1177716, “Kinesin spindle protein (KSP) inhibitors with 2,3-fused indole scaffolds” (J Med Chem, 2010):
# Activity calls are given as the source filed them. The calls are words filed in the database; no cut-off is given here.
# Legend:
# [1] = target: T1, Kinesin-like protein KIF11 (Homo sapiens, UniProt P52732); test: Inhibition of human C-terminally His6-tagged microtubule-activated KSP motor domain ATPase activity after 30 mins by luciferase-derived luminescence assay
# T1 sequence (P52732 whole entry): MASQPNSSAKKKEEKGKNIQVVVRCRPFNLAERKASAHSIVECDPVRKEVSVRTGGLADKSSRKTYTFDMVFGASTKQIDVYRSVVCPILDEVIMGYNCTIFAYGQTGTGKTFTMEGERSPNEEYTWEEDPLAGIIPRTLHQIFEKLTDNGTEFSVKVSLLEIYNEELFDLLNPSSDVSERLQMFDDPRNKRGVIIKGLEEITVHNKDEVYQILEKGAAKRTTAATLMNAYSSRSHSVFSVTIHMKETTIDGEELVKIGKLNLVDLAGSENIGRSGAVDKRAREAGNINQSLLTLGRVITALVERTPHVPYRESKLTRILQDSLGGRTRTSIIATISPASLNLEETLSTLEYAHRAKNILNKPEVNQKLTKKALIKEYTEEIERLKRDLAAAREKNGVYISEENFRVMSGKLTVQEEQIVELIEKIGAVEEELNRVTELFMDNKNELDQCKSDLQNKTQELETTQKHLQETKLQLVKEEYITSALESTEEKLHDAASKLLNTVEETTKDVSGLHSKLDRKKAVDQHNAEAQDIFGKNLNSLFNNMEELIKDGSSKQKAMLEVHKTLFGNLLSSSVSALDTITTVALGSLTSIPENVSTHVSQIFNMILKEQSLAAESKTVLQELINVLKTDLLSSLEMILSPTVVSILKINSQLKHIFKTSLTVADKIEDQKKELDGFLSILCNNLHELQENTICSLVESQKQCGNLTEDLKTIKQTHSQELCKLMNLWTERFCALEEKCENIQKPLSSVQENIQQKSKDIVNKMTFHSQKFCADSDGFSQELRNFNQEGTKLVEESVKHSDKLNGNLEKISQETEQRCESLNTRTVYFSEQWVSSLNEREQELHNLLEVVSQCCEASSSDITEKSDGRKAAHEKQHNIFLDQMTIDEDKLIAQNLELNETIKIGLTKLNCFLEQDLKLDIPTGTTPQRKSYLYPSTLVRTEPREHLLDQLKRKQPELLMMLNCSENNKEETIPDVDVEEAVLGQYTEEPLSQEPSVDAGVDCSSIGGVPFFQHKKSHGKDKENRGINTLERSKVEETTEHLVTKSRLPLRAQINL
# [2] = tested on: HeLa; test: Cytotoxicity against human HeLa cells at 60 uM after 48 hrs […]; assay type: functional
# [3] = tested on: HeLa; test: Cytotoxicity against human HeLa cells after 48 hrs […]; assay type: functional, cell-based; details: for IC50: Homo sapiens, HeLa, 48 h
# [4] = organism: Sus scrofa; test: Inhibition of pig brain topoisomerase 2-mediated supercoiled DNA relaxation after 20 mins by agarose gel electrophoresis analysis
# Method in brief: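 Supercoiled DNA was incubated with topo II, with or without test compound. Gel lanes included supercoiled DNA alone, DNA plus enzyme without compound, and DNA plus enzyme with AMSA as the reference inhibitor.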
# [5] = organism: Sus scrofa; test: Inhibition of pig brain topoisomerase 1-mediated supercoiled DNA relaxation after 20 mins by agarose gel electrophoresis analysis
# Method in brief: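 Supercoiled DNA was incubated with topo I, with or without test compound. Gel lanes included supercoiled DNA alone, DNA plus enzyme without compound, and DNA plus enzyme with camptothecin as the reference inhibitor.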
# [6] = tested on: HeLa; test: Cell cycle arrest in human HeLa cells assessed as accumulation at G2/M phase with incomplete chromosome condensation at 36 uM after 20 hrs by DAPI staining; assay type: functional, cell-based
# [7] = tested on: HeLa; test: Cell cycle arrest in human HeLa cells assessed as accumulation at M phase at 36 uM after 20 hrs by DAPI staining relative to taxol; assay type: functional; details: in the assay text read “at 32 uM” for “at 36 uM”
# Method in brief: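 HeLa cells were exposed to compound for 20 h and scored for M-phase arrest. Mitotic index was expressed as a percentage of the induction given by 0.1 μM taxol.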
SMILES,IC50 [1] [µM],inhibition at 60 µM [2] [%],IC50 [3] [µM],other results
Cc1ccc2c(c1)[nH]c1ccccc12,22,< 50,–,–
Cn1c2ccccc2c2ccc(C(F)(F)F)cc21,5.6,< 50,–,–
CC(C)(C)c1ccc2c(c1)[nH]c1ccc(C(=O)O)cc12,11,< 50,–,–
CCCCN1C(=O)[C@@H]2Cc3c([nH]c4ccccc34)[C@@H](c3cccc(O)c3)N2C1=O,7.1,–,8.6,–
O=Cc1ccc2[nH]c3ccccc3c2c1,17,< 50,–,–
COc1ccc2c(c1)[nH]c1c(C)nccc12,–,–,–,inhibition [4]: Active; inhibition [5]: Active
Cc1cccc2c1[nH]c1ccccc12,23,< 50,–,–
Oc1ccc2c(c1)[nH]c1ccccc12,–,< 50,–,–
Cc1ccc2c(c1)[nH]c1ccc(C(F)(F)F)cc12,11,–,35,–
CC(C)(C)c1cccc2c1[nH]c1ccccc12,14,–,41,–
Cc1ccc2[nH]c3ccc(C(F)(F)F)cc3c2c1,8.8,< 50,–,–
c1ccc2c(c1)[nH]c1cc3c(cc12)CCCC3,25,< 50,–,–
O=Cc1ccc2c(c1)[nH]c1ccccc12,13,< 50,–,–
Cc1ccc2c(c1)[nH]c1ccc(F)cc12,7.5,< 50,–,–
COC(=O)c1ccc2c(c1)[nH]c1ccccc12,11,< 50,–,–
c1ccc2c(c1)ccc1c3ccccc3[nH]c21,4.6,< 50,–,–

# Further lines, with some results ahead:
IC50 [1] [µM],SMILES,inhibition at 60 µM [2] [%],IC50 [3] [µM],other results
0.39,COC(=O)c1ccc2[nH]c3cc(C(C)(C)C)ccc3c2c1,< 50,–,–
3.2,CC(C)(C)Oc1ccc2c(c1)[nH]c1ccccc12,< 50,–,inhibition (INH) [3]: <50%
3.3,FC(F)(F)c1cccc2c1[nH]c1ccccc12,< 50,–,–
1.6,CC(=O)c1ccc2[nH]c3cc(C)ccc3c2c1,–,51,–
0.51,FC(F)(F)Oc1ccc2c(c1)[nH]c1ccccc12,–,29,–
1.4,CC(C)(C)c1ccc2c(c1)[nH]c1cc(C(F)(F)F)ccc12,< 50,–,–
2.8,CCc1ccc2c(c1)[nH]c1ccccc12,< 50,–,–
0.87,FC(F)c1ccc2c(c1)[nH]c1ccccc12,–,46,–
1.5,CC(C)c1ccc2c(c1)[nH]c1ccccc12,–,1.5,–
0.24,CC(C)(C)c1ccc2[nH]c3ccccc3c2c1,–,6.5,Activity [6]: Active; Activity [7]: 76%
1.6,c1ccc2c(c1)[nH]c1c3c(ccc12)CCCC3,–,30,–
